From PubChem
Hits are enriched below; roughly 0.83% of the tested compounds scored in any of these assays.
TRPML3 ag: human mucolipin-3 channel agonism. AID 1448. HEK293 TRPML3-YFP, Fluo-8 calcium fluorescence; 100% = the carbachol control signal. activation, % at 3 µM. hit rate 0.29% among 220,000;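 active = activation above its plate's cutoff, the mean activation of the plate's test wells plus 3 SD, cut at about 12% in these data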
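Material: HEK293 cells stably carrying human TRPML3-YFP; compound dosing: single dose, 3 µM final nominal compound, 0.3% DMSO final; incubation: 1-h 37 °C dye load, 5-s basal, 120-s post-compound reads; technique: Fluo-8 intracellular calcium fluorescence, excitation 470-495 nm, emission 515-575 nm; read-out basis: percent activation from peak-to-basal fluorescence ratio, scaled between DMSO and carbachol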
OXTR potentiate: potentiators of human oxytocin receptor | hit rate 0.061% among 320,000 | activation, % at 3 µM | P30559 | CHO-OTR cells, Fluo-8 calcium fluorescence, potentiator mode; 0% = oxytocin EC15, 100% = EC100;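 active = activation above that plate's cutoff, the mean activation of tested compounds plus 3 SD, cut at about 6.6% in these data, passing the limit was not always enough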
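System: human OTR in CHO cells; Also added: sub-maximal oxytocin, roughly EC15; Timing: compound 6 min at room temperature before oxytocin, 100 s read; Technique: Fluo-8 intracellular calcium fluorescence, ex 470-495, em 515-575 nm; Controls: oxytocin EC15 low and EC100 high; Replication: singlicate.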
CRFBP-R2 agonist: CRF-BP/CRF-R2 complex agonism; activation, % at 13.2 µM; HEK293 CRF-R2/CRF-BP, calcium dye fluorescence (FLIPR); percent of saturating CRF peptide response; hit rate 0.46% among 350,000; AID 588473;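 active = activation of at least 50%, plus an integration ratio under a set limit after plate pattern correction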
V1aR counter: activates human V1a receptor in oxytocin agonist counter-screen; CHO-V1R cells, Fluo-8 calcium fluorescence, agonist mode; 0% DMSO, 100% 3 nM vasopressin; activation, % at 3 µM; hit rate 0.25% among 320,000; AID 2797;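 active = activation above the mean activation of all tested compounds plus 3 SD, per screening run, cut at about 20% in these data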;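 note: signal is peak over basal fluorescence ratio across a 100 second FLIPR read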
Target sequence (P37288 whole entry, looked up): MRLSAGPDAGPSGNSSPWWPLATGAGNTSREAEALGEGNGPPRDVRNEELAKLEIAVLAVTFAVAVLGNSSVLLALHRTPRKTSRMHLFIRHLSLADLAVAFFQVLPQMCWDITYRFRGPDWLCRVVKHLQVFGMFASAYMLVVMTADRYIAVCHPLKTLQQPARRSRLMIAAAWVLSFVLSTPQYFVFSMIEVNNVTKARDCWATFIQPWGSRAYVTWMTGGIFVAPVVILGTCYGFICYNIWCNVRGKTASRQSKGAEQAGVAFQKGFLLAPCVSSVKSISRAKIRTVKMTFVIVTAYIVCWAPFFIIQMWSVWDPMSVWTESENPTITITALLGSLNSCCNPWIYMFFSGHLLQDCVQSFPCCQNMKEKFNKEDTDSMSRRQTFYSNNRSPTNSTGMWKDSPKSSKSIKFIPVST
zfTRPN1 agonist: activates the zebrafish TRPN1 channel; hit rate 0.18% among 220,000; HEK293 zebrafish TRPN1-YFP, Fluo-8 calcium fluorescence; 100% = response to 87 µM carbachol; AID 1424; activation, % at 3 µM;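 active = activation above its plate's cutoff, the mean activation of test wells on that plate plus 3 SD, cut at about 19% in these data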
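System: zebrafish TRPN1-YFP in HEK293 cells / Dosing: 3 µM single point / Timing: dye loading 1 h at 37 °C, then 30 min room temperature / Signal: Fluo-8 calcium fluorescence, excitation 470-495 nm, emission 515-575 nm / Read-out basis: percent activation from peak over basal fluorescence ratio, control-normalized / Control set: high carbachol 87 µM, low DMSO alone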
OXTR agonist: agonists of human oxytocin receptor; P30559; CHO-OTR cells, Fluo-8 calcium fluorescence; normalized: DMSO 0%, oxytocin 100%; activation, % at 3 µM; hit rate 0.32% among 320,000;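 active = activation above the mean of all tested compounds plus 3 SD, cutoff set per screening run, cut at about 20% in these data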;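 note: peak over basal fluorescence ratio from a 100 s FLIPR kinetic read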
Numbers stand for hits; - = inactive; . = not tested or not shown.

SMILES	TRPML3 ag	OXTR potentiate	CRFBP-R2 agonist	V1aR counter	zfTRPN1 agonist	OXTR agonist
Nc1ccc(-c2c3ccc(=O)cc-3oc3cc(O)ccc23)cc1C(=O)O	.	-	-	261	.	292
CCN1CCc2c(sc(NC(=O)c3ccc(C(=O)c4ccccc4)cc3)c2C(N)=O)C1	.	-	-	-	.	-
O=C(NNC(=S)NC(=O)c1sc2ccccc2c1Cl)c1ccc(Cl)cc1	-	-	210	57	-	46
O=c1c2ccccc2nc(-c2ccccc2Cl)n1O	-	-	-	-	-	-
COC(=O)Nc1nncs1	-	-	-	-	-	-
CC(C)NC(=O)N(C)C[C@H]1OCc2cnnn2CCCC(=O)N([C@H](C)CO)C[C@H]1C	.	.	53	.	.	.
CC(C)(C)C(=O)NC(=S)NNC(=O)c1ccc(-c2ccccc2)cc1	117	-	163	117	197	108
COc1cccc(C(=O)N(Cc2nc(-c3cccc(C)c3)no2)C(C)C)c1OC	-	-	-	-	-	-
Cc1cc(C(C)(C)CC(C)(C)C)ccc1OCCOCC[N+](C)(C)Cc1ccccc1	.	-	-	21	.	37
CN(N=Nc1cccc([N+](=O)[O-])c1)c1ccccc1	.	-	-	-	.	-
O=C(O)c1cc(Cl)ccc1-c1ccc(/C=C/c2cc(C(F)(F)F)[nH]c(=O)n2)o1	13	-	205	-	29	-
COc1ccc(S(=O)(=O)N2CCOCC2)cc1N(C)S(=O)(=O)c1ccc(C)cc1	.	-	-	-	.	-
Cc1ccc(C(=O)CC(=O)c2cc(Cl)ccc2O)cc1	-	-	68	-	-	-
O=C1NC[C@@H](Cc2cccc3ccccc23)N(CC2CCCCC2)C1=O	.	-	-	-	.	-
Cc1cc(/C=C2\SC(=S)N(Cc3ccco3)C2=O)c(C)n1-c1cccnc1	-	.	55	.	-	.
N#C/C(=C/c1ccc(N2CCOCC2)o1)c1nc2ccccc2[nH]1	-	-	128	21	-	40
CCCN1C(=O)S/C(=C\c2ccc(N3CCOCC3)o2)C1=O	-	-	-	-	-	-
O=[N+]([O-])c1cccc(C2NCC(c3ccccc3Cl)c3c2[nH]c2ccccc32)c1 (configuration not stated)	-	-	-	345	-	243
COc1ccc(/C=c2\s/c(=C/C(=O)c3ccc(C)cc3)[nH]c2=O)c(OC)c1	-	-	123	-	-	-
N#C/C(=C\c1coc2ccc(O)cc2c1=O)C(=O)Nc1nc2ccccc2s1	64	-	235	308	222	257
CCN1C(=O)/C(=C/C=C2\N(CC)c3cc(S(=O)(=O)N(C)C)ccc3N2c2ccccc2)SC1=S	-	-	73	-	22	-
COCc1ccc(CN2CCC(C(=O)Nc3cccc(-c4cccc(Cl)c4)c3)CC2)o1	.	-	-	28	.	23
C#CCn1cc(Cl)cc(C(=O)Nc2ccccc2)c1=O	.	-	-	-	.	-
CCc1ccc(OCC(=O)Nc2ccncc2)c(Br)c1	.	-	-	-	.	-
N#C/C(=C\c1ccc(N2CCOCC2)o1)C(=O)Nc1ccc(O)cc1	-	-	125	29	-	20
CCCc1cc(=O)[nH]c(SCC(=O)N2c3ccccc3NC(=O)C2(C)C)n1	.	-	-	-	.	-
COC(=O)c1cc(S(=O)(=O)N2CCCC(C)C2)c[nH]1 (configuration not stated)	.	-	-	-	.	-
C/C=C(/C)C(=O)OC1CC(C)(C)C[C@H]2C3=CC[C@@H]4[C@@]5(C)CCC(O[C@@H]6O[C@@H](C(=O)O)[C@@H](O)C(O[C@@H]7OC[C@H](O)[C@@H](O)[C@@H]7O[C@@H]7OC(CO)C(O)[C@@H](O)[C@@H]7O)C6O[C@@H]6OC(CO)C(O)C(O)C6O)[C@@](C)(CO)[C@@H]5CC[C@]4(C)[C@]3(C)CC(O)[C@@]12CO (some centres not stated)	.	-	112	22	.	44
CC(C)(C)N1CC2([N+](=O)[O-])CN(C(C)(C)C)CC([N+](=O)[O-])(C1)C2	-	-	167	-	-	-
Cc1ccc(C2C=C(c3ccccc3)Nc3nc(N4C(=O)CCC4=O)nn32)cc1 (configuration not stated)	-	.	81	.	-	.
